Test results as given in ChEMBL document CHEMBL4052592, “Identification of Cyclic Depsipeptides and Their Dedicated Synthetase from Hapsidospora irregularis” (J Nat Prod, 2017).
The source made the active and inactive calls. The rule behind the calls is not given here.

Tests used:
Format in all cases: cell-based
[1] = molecular target: Transient receptor potential cation channel subfamily A member 1 (Homo sapiens, UniProt O75762); assay: Activation of human TRPA1 expressed in HEK293 cells assessed as induction of calcium influx at 100 uM by fluro 4-AM dye-based fluorescence assay; settings: hek293, 100 µM
In short: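 Stable HEK-293 line grown to confluence on gelatin-coated wells (DMEM:F12, 5% FBS, geneticin 300 μg/mL). Cells loaded 1 h at 37 °C with Fluo 4-Direct/LHC-9, washed into LHC-9 with 1 mM probenecid and Trypan Red, then held 30 min at 37 °C. Compound added at 3× in calcium assay buffer. Fluorescence read 1 min at 37 °C as max ΔF/s versus medium only, expressed as % of 250 μM 2,4-ditert-butylphenol response. At least three replicates.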

[2] = molecular target: Transient receptor potential cation channel subfamily M member 8 (Homo sapiens) (UniProt Q7Z2W7); assay: Activation of human TRPM8 expressed in HEK293 cells assessed as induction of calcium influx at 100 uM by fluro 4-AM dye-based fluorescence assay
In short: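 Uses the same HEK-293 stable-line culture and Fluo 4-AM loading (1 h, 37 °C), followed by the probenecid/Trypan Red LHC-9 wash and 30 min equilibration at 37 °C. Treatment is made at 3× in LHC9. Max ΔF/s is read over 1 min at 37 °C, normalized to medium-only and given as % of the 25 μM icilin control. Three or more replicates.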

[3] = molecular target: T1, Transient receptor potential cation channel subfamily V member 3 (Homo sapiens) (UniProt Q8NET8); assay: Activation of human TRPV3 expressed in HEK293 cells assessed as induction of calcium influx at 100 uM by fluro 4-AM dye-based fluorescence assay
T1 sequence (whole entry): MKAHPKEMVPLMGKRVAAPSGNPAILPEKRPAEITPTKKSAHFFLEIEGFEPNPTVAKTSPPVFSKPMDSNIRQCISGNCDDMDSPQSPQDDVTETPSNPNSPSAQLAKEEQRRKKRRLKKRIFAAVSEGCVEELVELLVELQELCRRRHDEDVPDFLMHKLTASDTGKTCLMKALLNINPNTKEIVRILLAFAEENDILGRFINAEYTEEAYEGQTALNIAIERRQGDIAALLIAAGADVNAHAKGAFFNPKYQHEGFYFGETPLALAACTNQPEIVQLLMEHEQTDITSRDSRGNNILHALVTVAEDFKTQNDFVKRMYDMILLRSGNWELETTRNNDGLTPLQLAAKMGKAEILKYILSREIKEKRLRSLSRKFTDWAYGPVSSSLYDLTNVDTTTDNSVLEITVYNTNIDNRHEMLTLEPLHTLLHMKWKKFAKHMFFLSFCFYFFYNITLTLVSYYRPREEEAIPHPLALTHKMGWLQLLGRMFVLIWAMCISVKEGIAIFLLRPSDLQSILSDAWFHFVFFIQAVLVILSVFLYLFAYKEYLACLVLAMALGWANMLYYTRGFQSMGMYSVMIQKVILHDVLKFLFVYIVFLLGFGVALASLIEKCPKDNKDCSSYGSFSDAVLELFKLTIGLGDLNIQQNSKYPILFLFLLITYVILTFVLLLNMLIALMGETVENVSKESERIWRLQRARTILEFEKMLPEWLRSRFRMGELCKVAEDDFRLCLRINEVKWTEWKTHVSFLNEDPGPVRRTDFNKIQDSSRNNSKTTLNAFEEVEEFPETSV
In short: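 Confluent HEK-293 cells stably expressing the channel are dye-loaded 1 h at 37 °C, washed, and equilibrated 30 min at 37 °C in LHC-9 with 1 mM probenecid. Compounds are dosed at 3× in calcium assay buffer. The 1-min read at 37 °C gives max ΔF/s over medium, reported as % of the 300 μM carvacrol agonist control. At least three replicates.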

[4] = molecular target: Transient receptor potential cation channel subfamily V member 4 (Homo sapiens) (UniProt Q9HBA0); assay: Activation of human TRPV4 expressed in HEK293 cells assessed as induction of calcium influx at 100 uM by fluro 4-AM dye-based fluorescence assay
In short: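 HEK-293 stable overexpressors on gelatin-coated plates are loaded with Fluo 4-AM (1 h, 37 °C), then given probenecid/Trypan Red LHC-9 and 30 min at 37 °C. Treatments are prepared at 3× in LHC9, with 1-min monitoring at 37 °C. Max ΔF/s versus medium only is given as % of the 30 nM GSK1016790A control. Three replicates minimum.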

[5] = molecular target: Transient receptor potential cation channel subfamily V member 1 (Homo sapiens) (UniProt Q8NER1); assay: Activation of human TRPV1 expressed in BEAS-2B cells assessed as induction of calcium influx at 100 uM by fluro 4-AM dye-based fluorescence assay
In short: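 TRPV1-overexpressing BEAS-2B cells are loaded with Fluo 4-Direct/LHC-9 at room temperature, washed into LHC-9 containing probenecid and Trypan Red, and incubated 30 min at 37 °C. Test solution is made at 3× in LHC9. Fluorescence is followed 1 min at 37 °C. Max ΔF/s relative to medium is expressed as % of the response to 10 μM capsaicin. Minimum triplicate.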

Chain of Transient receptor potential cation channel subfamily A member 1 (O75762 whole entry): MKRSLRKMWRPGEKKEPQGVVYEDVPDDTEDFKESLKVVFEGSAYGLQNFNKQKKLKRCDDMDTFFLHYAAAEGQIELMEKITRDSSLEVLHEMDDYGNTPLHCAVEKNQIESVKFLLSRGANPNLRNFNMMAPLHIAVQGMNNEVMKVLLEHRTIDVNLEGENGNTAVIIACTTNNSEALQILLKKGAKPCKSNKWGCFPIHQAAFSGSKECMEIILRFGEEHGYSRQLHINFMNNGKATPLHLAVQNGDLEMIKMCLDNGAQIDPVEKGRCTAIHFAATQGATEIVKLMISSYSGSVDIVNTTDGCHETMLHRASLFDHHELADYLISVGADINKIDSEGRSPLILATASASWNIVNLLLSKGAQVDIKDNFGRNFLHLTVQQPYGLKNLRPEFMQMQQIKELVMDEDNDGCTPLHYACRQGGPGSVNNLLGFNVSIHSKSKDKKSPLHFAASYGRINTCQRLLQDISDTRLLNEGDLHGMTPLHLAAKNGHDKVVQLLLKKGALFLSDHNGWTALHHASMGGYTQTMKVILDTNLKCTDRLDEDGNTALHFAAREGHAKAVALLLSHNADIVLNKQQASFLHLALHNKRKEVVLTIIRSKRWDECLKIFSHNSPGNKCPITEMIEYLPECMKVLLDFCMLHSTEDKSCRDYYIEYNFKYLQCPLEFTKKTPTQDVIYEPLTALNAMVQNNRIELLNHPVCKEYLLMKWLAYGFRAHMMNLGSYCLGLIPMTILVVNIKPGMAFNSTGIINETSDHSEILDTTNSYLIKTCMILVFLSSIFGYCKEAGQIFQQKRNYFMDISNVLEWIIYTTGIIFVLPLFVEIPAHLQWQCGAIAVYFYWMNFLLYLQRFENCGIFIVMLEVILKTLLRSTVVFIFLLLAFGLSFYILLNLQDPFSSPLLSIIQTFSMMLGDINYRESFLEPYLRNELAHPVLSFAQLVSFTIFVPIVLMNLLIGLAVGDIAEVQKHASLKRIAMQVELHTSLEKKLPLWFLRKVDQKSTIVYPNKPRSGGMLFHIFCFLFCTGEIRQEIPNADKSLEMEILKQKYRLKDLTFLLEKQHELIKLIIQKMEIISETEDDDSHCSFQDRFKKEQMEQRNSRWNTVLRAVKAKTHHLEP
Chain of Transient receptor potential cation channel subfamily M member 8 (Homo sapiens) (Q7Z2W7 whole entry, looked up): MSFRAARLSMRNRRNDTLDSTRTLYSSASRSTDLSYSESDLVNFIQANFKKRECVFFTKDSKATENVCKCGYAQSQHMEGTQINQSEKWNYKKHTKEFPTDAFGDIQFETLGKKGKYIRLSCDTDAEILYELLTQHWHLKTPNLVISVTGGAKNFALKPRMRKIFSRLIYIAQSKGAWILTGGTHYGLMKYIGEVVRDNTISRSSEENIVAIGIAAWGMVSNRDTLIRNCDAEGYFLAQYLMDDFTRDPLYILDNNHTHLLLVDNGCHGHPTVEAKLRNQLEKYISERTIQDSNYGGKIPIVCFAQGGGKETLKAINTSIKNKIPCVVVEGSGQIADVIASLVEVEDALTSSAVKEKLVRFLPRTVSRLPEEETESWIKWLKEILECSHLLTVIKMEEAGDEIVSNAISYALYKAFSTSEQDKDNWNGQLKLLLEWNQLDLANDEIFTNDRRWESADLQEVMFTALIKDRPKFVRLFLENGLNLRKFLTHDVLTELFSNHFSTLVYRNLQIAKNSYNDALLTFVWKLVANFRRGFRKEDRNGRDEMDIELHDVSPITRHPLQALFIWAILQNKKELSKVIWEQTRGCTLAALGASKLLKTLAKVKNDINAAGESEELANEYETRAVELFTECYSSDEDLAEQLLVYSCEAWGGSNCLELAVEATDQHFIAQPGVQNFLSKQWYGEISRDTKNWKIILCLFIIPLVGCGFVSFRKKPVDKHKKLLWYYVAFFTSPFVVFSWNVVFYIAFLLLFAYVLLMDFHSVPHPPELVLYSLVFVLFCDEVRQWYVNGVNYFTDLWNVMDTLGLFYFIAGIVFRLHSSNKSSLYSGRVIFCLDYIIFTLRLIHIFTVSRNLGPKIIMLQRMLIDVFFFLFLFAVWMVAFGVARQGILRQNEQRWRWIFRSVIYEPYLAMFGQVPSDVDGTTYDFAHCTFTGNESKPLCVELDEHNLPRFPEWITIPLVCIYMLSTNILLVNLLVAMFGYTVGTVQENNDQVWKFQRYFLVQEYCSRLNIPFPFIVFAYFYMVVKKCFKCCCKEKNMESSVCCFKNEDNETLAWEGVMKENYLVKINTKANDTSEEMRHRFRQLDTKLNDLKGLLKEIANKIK
Chain of Transient receptor potential cation channel subfamily V member 1 (Homo sapiens) (Q8NER1 whole entry): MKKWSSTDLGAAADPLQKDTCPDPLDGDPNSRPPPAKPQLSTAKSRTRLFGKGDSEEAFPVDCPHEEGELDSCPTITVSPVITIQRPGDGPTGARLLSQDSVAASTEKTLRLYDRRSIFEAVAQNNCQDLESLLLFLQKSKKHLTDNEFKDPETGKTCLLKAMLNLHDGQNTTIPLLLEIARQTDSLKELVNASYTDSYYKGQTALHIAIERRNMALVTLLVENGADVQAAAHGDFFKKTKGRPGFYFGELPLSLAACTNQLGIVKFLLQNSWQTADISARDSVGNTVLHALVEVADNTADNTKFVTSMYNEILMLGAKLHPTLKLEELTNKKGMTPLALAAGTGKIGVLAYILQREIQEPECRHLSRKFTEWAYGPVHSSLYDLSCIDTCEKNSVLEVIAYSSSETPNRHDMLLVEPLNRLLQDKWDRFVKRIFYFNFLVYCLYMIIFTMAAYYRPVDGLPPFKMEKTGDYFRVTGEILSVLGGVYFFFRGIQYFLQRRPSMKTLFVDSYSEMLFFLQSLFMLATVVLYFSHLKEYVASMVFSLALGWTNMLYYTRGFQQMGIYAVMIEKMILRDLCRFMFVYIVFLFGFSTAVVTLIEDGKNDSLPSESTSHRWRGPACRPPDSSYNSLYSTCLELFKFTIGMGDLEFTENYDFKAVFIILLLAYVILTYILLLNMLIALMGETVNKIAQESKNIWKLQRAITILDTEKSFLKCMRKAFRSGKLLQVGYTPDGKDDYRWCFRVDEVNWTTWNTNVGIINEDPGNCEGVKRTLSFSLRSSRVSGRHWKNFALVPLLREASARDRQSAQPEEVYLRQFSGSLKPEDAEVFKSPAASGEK
Chain of Transient receptor potential cation channel subfamily V member 4 (Homo sapiens) (Q9HBA0 whole entry): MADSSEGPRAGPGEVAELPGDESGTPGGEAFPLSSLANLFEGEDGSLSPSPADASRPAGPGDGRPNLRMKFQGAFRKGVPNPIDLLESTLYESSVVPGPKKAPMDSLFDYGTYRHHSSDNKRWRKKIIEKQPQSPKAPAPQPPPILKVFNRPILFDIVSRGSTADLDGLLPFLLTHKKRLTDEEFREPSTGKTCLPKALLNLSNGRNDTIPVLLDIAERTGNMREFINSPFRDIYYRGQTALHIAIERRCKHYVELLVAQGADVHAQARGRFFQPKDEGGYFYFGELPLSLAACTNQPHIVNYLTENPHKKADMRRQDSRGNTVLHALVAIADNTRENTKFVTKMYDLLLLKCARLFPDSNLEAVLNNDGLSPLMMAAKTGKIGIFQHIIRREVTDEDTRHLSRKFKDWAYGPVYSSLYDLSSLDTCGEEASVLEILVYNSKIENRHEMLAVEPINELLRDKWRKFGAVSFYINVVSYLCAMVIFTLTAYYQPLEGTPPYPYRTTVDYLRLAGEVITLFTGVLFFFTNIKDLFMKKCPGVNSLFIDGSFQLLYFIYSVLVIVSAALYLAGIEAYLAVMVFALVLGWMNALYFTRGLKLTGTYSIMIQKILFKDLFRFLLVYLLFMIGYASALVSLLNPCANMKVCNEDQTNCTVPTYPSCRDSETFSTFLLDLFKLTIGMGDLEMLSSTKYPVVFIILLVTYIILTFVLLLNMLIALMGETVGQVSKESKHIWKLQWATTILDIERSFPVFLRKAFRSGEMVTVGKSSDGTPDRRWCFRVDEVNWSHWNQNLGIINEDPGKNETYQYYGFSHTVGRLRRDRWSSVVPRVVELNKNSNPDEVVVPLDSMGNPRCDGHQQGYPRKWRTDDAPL

Row | SMILES | Activity [1] | Activity [2] | Activity [3] | Activity [4] | Activity [5]
1 | CC(C)C[C@@H]1NC(=O)[C@@H](CC(C)C)OC(=O)CCNC(=O)[C@H](Cc2ccccc2)NC(=O)[C@H](CC(C)C)OC1=O | Active | Active | inactive | inactive | inactive
2 | CC(C)C[C@@H]1NC(=O)[C@@H](CC(C)C)OC(=O)CCNC(=O)[C@H](Cc2ccc(O)cc2)NC(=O)[C@H](CC(C)C)OC1=O | Active | Active | inactive | inactive | inactive
